KCNQ1 pot = human KCNQ1 channel potentiation or activation; CHO-K1 KCNQ1, thallium flux FluxOR fluorescence; stronger effect = higher value; AID 2648; hit rate 0.35% among 310,000; B-score at 10 µM;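 active = fluorescence ratio B-score, a plate-corrected score, at least three library SD, with initial intensity B-score within 5 SD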
Target sequence (P51787 whole entry, looked up): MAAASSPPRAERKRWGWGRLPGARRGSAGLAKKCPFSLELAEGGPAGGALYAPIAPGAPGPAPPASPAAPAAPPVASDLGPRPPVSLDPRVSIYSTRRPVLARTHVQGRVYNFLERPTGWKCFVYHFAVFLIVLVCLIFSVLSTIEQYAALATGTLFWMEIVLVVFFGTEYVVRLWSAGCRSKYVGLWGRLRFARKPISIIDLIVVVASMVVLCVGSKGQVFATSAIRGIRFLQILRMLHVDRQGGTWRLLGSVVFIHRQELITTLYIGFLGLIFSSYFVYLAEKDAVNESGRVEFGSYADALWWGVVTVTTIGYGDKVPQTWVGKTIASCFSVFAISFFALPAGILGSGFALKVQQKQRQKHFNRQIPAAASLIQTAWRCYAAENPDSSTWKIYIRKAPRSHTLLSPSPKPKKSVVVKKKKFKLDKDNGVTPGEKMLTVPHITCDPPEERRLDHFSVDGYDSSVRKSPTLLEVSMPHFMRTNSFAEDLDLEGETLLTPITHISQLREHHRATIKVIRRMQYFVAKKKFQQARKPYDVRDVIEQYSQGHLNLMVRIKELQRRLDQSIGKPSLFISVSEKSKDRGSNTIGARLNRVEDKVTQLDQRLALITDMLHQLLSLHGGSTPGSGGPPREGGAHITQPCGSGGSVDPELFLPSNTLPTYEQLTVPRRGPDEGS
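Medium – assay buffer, equal DMSO in all wells · Material – CHO-K1 cell line with stable KCNQ1 potassium channel expression · Signal – kinetic FluxOR thallium fluorescence, 10-s 1-Hz baseline, 110-s post-stimulus read · Compound – single concentration per compound, DMSO matched to controls · Schedule – 37 °C overnight plating, 90-min dark dye load, 20-min compound pretreatment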
KCNK3 block = human KCNK3 channel inhibition, primary screen; CHO-KCNK3 thallium flux, FluxOR fluorescence; stronger effect = lower value; hit rate 0.84% among 340,000; O14649; B-score at 10 µM;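 active = B-score under library mean minus 4 SD, starting fluorescence ratio at most library mean plus 5 SD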;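 note: more negative B-score means stronger inhibition of thallium flux through KCNK3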
KCNQ1 block = human KCNQ1 channel inhibition. P51787. CHO-K1 KCNQ1, FluxOR thallium flux fluorescence; stronger effect = higher value. B-score at 10 µM. hit rate 1.3% among 310,000;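 active = compounds whose thallium flux B-score, printed positive for inhibition, exceeds three library SD while starting fluorescence stays within three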;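 note: channel opened by potassium depolarization with thallium stimulus after 20 min compound exposure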
KCNK9 block = human KCNK9 channel inhibition | HEK293 KCNK9, FluxOR thallium flux fluorescence; stronger effect = lower value | B-score at 10 µM | hit rate 1.2% among 310,000 | AID 488922;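 active = ratio B-score over 3 SD below the library mean, with starting fluorescence within 5 SD of its mean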;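 note: negative B-score means less thallium flux so channel inhibition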
hERG rescue = compounds protecting human hERG from proarrhythmic drug block. Q12809. CHO-hERG, FluxOR thallium flux, dofetilide IC70 present. activation (rescue from dofetilide block), less the hit threshold, % at 10 µM. hit rate 0.51% among 310,000;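 active = activation above the mean of controls blocked by dofetilide plus 5 SD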;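 note: thallium influx through hERG after potassium depolarization seen as dye fluorescence rise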
Kir21 block = Kir2.1 (mouse) channel inhibition; P35561; HEK293-Kir2.1, FluxOR thallium flux fluorescence; stronger effect = lower value; hit rate 0.85% among 310,000; B-score at 10 µM;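 active = fluorescence ratio B-score at or below minus 3 SD of library scores, with starting-brightness B-score within 2 SD, cut at about -4.2 in these data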;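 note: channel flux triggered by added potassium and thallium sulfate stimulus; B-score of peak minus minimum fluorescence over baseline after thallium stimulus; more negative B-score means stronger Kir2.1 block with less thallium influx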
KCNK9 inh conf = confirmation of human KCNK9 potassium channel inhibitors; shares compounds with KCNK9 block; hit rate 43% among 4,900; AID 492992; HEK293 KCNK9 cells, FluxOR thallium flux fluorescence; inhibition, % at 10 µM;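 active = thallium signal inhibited by more than 5 SD of the compound-free buffer control wells, on both duplicate plates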;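 note: 0% = assay buffer control wells without compound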
Kir2-1 spec = tests whether KCNK9 modulators also affect mouse Kir2.1. shares compounds with KCNK9 block. Kir2.1 cells, FluxOR thallium flux fluorescence. inhibition, % at 10 µM. hit rate 4% among 4,900. AID 492993;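 active = thallium signal drop more than 5 SD beyond the mean of the no-compound control wells, seen in both duplicate plates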;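 note: signal is fluorescence rise after thallium addition divided by baseline fluorescence; plate controls were assay buffer only for no effect and full block by chlorpromazine control for full effect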
KCNK9 uninduced = second counter-screen for KCNK9 modulators: effect in non-induced cells; shares compounds with KCNK9 block; non-induced KCNK9-HEK293, FluxOR thallium flux; inhibition, % at 10 µM; hit rate 40% among 4,900; AID 492997;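 active = thallium signal drop beyond 5 SD of the untreated control mean, on both duplicate plates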;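 note: plate controls were buffer only IC0 wells for no effect and SID17386958 at its maximal inhibitory level for full effect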
* marks the source's active call; other numbers are inactive results; i = inactive; . = not tested or not shown; ! = not confirmed by another sample. This is a sample that favours compounds with a hit; in the whole collection about 3.8% have one here.

SMILES | KCNQ1 pot | KCNK3 block | KCNQ1 block | KCNK9 block | hERG rescue | Kir21 block | KCNK9 inh conf | Kir2-1 spec | KCNK9 uninduced
CSc1nc(C(=O)N2CCCC(N3CCN(c4ccccc4C)CC3)C2)cs1 (configuration not stated) | i | i | i | i | -14 | -0.46 | i | i | i
c1ccc(Cc2nnc(N3CCCCC3)c3ccccc23)cc1 | i | i | i | i | -4 | -2.3 | i | i | i
Cc1ccc(NC(=O)CN(C)C(=O)CSc2nnc(N)s2)cc1 | . | i | . | . | . | . | . | . | .
CCc1cc(C(=O)N2CCCC(N3CCN(c4cccc(C(F)(F)F)c4)CC3)C2)n(C)n1 (configuration not stated) | i | i | i | i | -9 | 1.5 | i | i | i
CCCNC(=O)C1CN(C(=O)c2nn(Cc3ccccc3)c(=O)c3ccccc23)c2ccccc2O1 (configuration not stated) | . | i | . | . | . | . | . | . | .
CC(C)c1ccc(NC2CCCN(C(=O)c3cccs3)C2)cc1 (configuration not stated) | i | i | i | i | -8 | 0.11 | i | i | i
CC1(C)NC(=O)N(CC(O)COc2ccccc2C(=O)Nc2ccccc2)C1=O (configuration not stated) | i | i | i | -15* | -6 | -0.45 | 58%* | i | i
COc1cccc(/C=C/C(=O)OCC(=O)NCCCc2ccccc2)c1OC | . | i | . | . | . | . | . | . | .
COCCNC(=O)c1onc(CSc2cc(C)ccc2C)c1C(=O)O | i | i | i | i | -7 | 0 | . | . | .
N#Cc1ccccc1CSc1nc(N2CCCCC2)nc(N2CCCCC2)n1 | i | i | i | i | -11 | -0.87 | i | i | i
CSc1cccc(NC(=O)C2CCN(C(=O)c3ccccc3C)CC2)c1 | i | i | i | i | -8 | -1.9 | i | i | i
O=[N+]([O-])c1c(C(Cl)Cl)nn(-c2ccccc2)c1N1CCOCC1 | i | i | i | i | -20 | -0.17 | . | . | .
O=C(COC(=O)CN1C(=O)C2CCCCC2C1=O)NCc1ccc(Cl)cc1Cl (configuration not stated) | . | i | . | . | . | . | . | . | .
O=C(CCl)N(c1ccc(Cl)cc1)c1c[nH]c2ccccc12 | i | i | i | i | -17 | -4 | i | i | i
Cc1ccc(C(=O)N2CCCC(N3CCN(c4ccccc4F)CC3)C2)s1 (configuration not stated) | i | i | i | i | -9 | -0.35 | i | i | i
O=C(CSc1nc2nc(-c3cccs3)cc(C(F)(F)F)c2c(=O)[nH]1)Nc1c(F)c(F)c(F)c(F)c1F | i | i | 10* | i | -13 | 0.17 | i | i | i
Cn1c(CNC(=O)c2ccccc2F)nnc1SCC(=O)Nc1nncs1 | i | i | i | i | -3 | 0.35 | . | . | .
Cc1ccc(NC(=O)CN2C(=O)NC3(CCCc4ccccc43)C2=O)c(C)c1 (configuration not stated) | . | i | . | . | . | . | . | . | .
COc1cc(NC(=S)NCCCN2CCOCC2)cc(OC)c1 | i | i | i | i | -5 | -0.16 | . | . | .
CC(C)NC(=O)c1onc(CSc2ccc(Cl)cc2)c1C(=O)NC(C)C | i | i | i | i | -8 | -0.38 | i | i | i
COc1cccc(CN2CCN(Cc3cccc(Oc4ccccc4)c3)CC2)c1OC | i | i | i | i | -10 | -1.5 | i | i | i
Cc1cc(C(=O)N2CCCC(N3CCN(c4cccc(C(F)(F)F)c4)CC3)C2)nn1C (configuration not stated) | i | i | i | i | -7 | 0.07 | i | i | i
COc1ccc([C@@H]2CC=C(C(=O)O)[C@H](c3ccc(F)cc3)N2S(=O)(=O)c2ccc(Cl)cc2)cc1 | . | i | . | . | . | . | . | . | .
Cc1ccc(S(=O)(=O)N2CCCCC2)cc1C(=O)N(CCc1ccccc1)Cc1ccccc1 | i | i | i | -16* | -14 | 1.4 | 79%* | i | 43%*
Cc1csc(NC(=O)CSc2nc3ccccc3c3c2CCCC3)n1 | i | i | i | i | -1 | 1.6 | i | i | i
SMILES | KCNQ1 pot | KCNK3 block | KCNQ1 block | KCNK9 block | hERG rescue | Kir21 block | KCNK9 inh conf | Kir2-1 spec | KCNK9 uninduced
COCCn1c(-c2ccc(OC)cc2)cnc1N | i | i | i | i | -7 | 0.3 | . | . | .
Cc1ccc(NC(=O)CSc2n[nH]c(C)c2[N+](=O)[O-])cc1 | i | i | i | i | -5 | 0.87 | . | . | .
Cc1ccccc1C(=O)N1CCC(C(=O)Nc2ccc(F)cc2)CC1 | i | i | i | i | -16 | -1.1 | . | . | .
Cc1ccc(NC(=O)CSCc2cc(=O)n3ccsc3n2)cc1 | i | i | i | i | -5 | 0.04 | . | . | .
CCC(C)n1c(SCC(=O)NC(=O)Nc2ccc3c(c2)OCCO3)nc2ccccc2c1=O (configuration not stated) | i | -8.7* | i | -15* | -2 | 0.1 | 50%* | i | 30%*
Cc1nn(-c2ccccc2)c(C)c1/C=N/NC(=O)c1cc(C(C)(C)C)[nH]n1 | i | i | i | i | -13 | 0.59 | . | . | .
Cc1ccc(CSCC(=O)Nc2ccccc2F)cc1 | i | i | i | i | -16 | -0.27 | i | i | i
COCCCNC(=O)c1cn(-c2cccc(OC)c2)c(=O)c2ccccc12 | i | i | i | i | -1 | -1 | . | . | .
COc1ccc(NS(=O)(=O)c2cccc(C(=O)NCC3(N(C)C)CCCCC3)c2)cc1 | i | i | i | i | -18 | -0.76 | . | . | .
Cn1c(Oc2ccc(Cl)cc2)c(C=O)c2ccccc21 | i | i | i | i | -3 | 0.01 | . | . | .
O=C1C=C(c2ccc(F)nc2)C[C@@H](c2ccc3c(c2)OCO3)C1 | . | i | . | . | . | . | . | . | .
Cc1ccc([N+](=O)[O-])c(OCCN2CCNCC2)c1 | i | i | i | i | -2 | 1.5 | i | i | i
C#CCCOC(=O)N1C2=NC(C(=O)OC)=C(C(=O)OC)[C@@H]3N(Cc4ccccc4)c4ccccc4[C@]23C[C@H]1C(=O)OC | i | i | i | -9.5* | -6 | 0.34 | 51%* | i | 34%*
CN(Cc1ccccc1)C(=O)CSc1nc2c(c(C(F)(F)F)n1)CCc1ccccc1-2 | i | i | i | i | -7 | 0.56 | i | i | i
